Data published in article PMC12634867 (Neoplasia (New York, N.Y.), 2025).
Read-outs that look alike come from different tables or passages of the source.

What was measured:
[1] = system: noise-induced hearing loss (NIHL) model; conditions: cited from earlier work
[2] = system: NCCIT tumor-bearing SCID mice; experiment: NCCIT xenograft mouse model; type: in vivo
Procedure, shortened: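 Male SCID mice aged 12 wk were implanted s.c. with 1 × 10⁷ NCCIT cells in 1:1 Matrigel. At mean tumor size ~100 mm³, they were randomized into four groups (n = 10). […] Oral test compound or vehicle (10% DMSO/5% Tween-80/40% PEG-300/45% saline) was given b.i.d. on days 1–3. Cycles lasted 7 days, three in all. Caliper volumes normalized to baseline; two-way ANOVA with Tukey.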

CBA/CaJ mice [3] = experiment: multi-cycle cisplatin ototoxicity mouse model, DPOAE; type: in vivo; conditions: any combination group
mice = conditions: cited from earlier work
[4] = single dose, healthy male volunteers; cited from earlier work
[5] = system: IMR-32, SH-SY5Y, SKN-AS, SHP-77, H115, A549, Kelly, JKT1, NCCIT; conditions: neuroblastoma, lung and testicular origins; cited from earlier work
[6] = clinical phase I tolerability, cancer patients; type: in vivo, human
JKT1 cells = experiment: MTT cell viability, JKT1; type: cell-based; conditions: ∼0.02-100 μM AZD5438 together with cisplatin, 24 h MTT
NCCIT cells = experiment: NCCIT cell confluence; type: cell-based, human; conditions: for IC50: read-out: IC50, NCCIT cells
[7] = cited from earlier work
FVB mice = conditions: cited from earlier work
SEM-1 cells = experiment: MTT cell viability, SEM-1; type: cell-based; conditions: ∼0.02-100 μM AZD5438 together with cisplatin, 24 h MTT
CBA/CaJ mice [8] = experiment: multi-cycle cisplatin ototoxicity mouse model, ABR; type: in vivo
phosphorylated Rb = conditions: cited from earlier work
cyclin B1/CDK1 = conditions: read-out: in vitro IC50 against cyclin B1/CDK1; cited from earlier work
[9] = plasma pharmacokinetics of single oral AZD5438 dosing in mice; type: in vivo; conditions: CBA, mouse, 37.5 mg/kg
CBA/CaJ mice [10] = experiment: multi-cycle cisplatin ototoxicity mouse model, hair cell counts; type: in vivo
cyclin D1/CDK4 = conditions: read-out: in vitro IC50 against cyclin D1/CDK4; cited from earlier work
[11] = cited from earlier work; remark: listed apart in the source
cochlear explants = conditions: read-out: EC50 in cochlear explants; protection against cisplatin; cited from earlier work
CBA/CaJ mice [12] = experiment: multi-cycle cisplatin ototoxicity mouse model, survival and general condition; type: in vivo
cyclin A/CDK2 = conditions: read-out: in vitro IC50 against cyclin A/CDK2; cited from earlier work
cyclin E/CDK2 = conditions: read-out: in vitro IC50 against cyclin E/CDK2; cited from earlier work
CBA/CaJ model = CBA/CaJ model and retrospective human study; cited from earlier work

Q: For Cc1ncc(-c2ccnc(Nc3ccc(S(C)(=O)=O)cc3)n2)n1C(C)C [AZD5438], which “protection in NIHL model, co-treatment with dabrafenib” value ([1]; AZD5438 and dabrafenib, preservation at 8, 16 and 32 kHz) is on record?
A: The value was “enhanced protection”.

Q: And the “auditory thresholds in NIHL model” value ([1]; oral 75 mg/kg)?
A: Its value is “improved auditory thresholds at 8 and 16 kHz”.

Q: What about the “tumor volume, cisplatin + AZD5438 vs cisplatin only” value ([2]; 9.4 mg/kg b.i.d. oral + cisplatin 3 mg/kg) of the same compound?
A: Its value is “no significant differences”.

Q: What about the tumor volume ([2]; AZD5438 only, 9.4 mg/kg b.i.d. oral, vs vehicle) of the same compound?
A: Its tumor volume is “increased at similar rates”.

Q: What about the body weight ([2]; cisplatin + AZD5438 vs cisplatin only) of the same compound?
A: The body weight was “trend of body weight loss more than the cisplatin only group, although insignificantly”.

Q: And the survival ([2]; combination group and AZD5438 only group, 9.4 mg/kg b.i.d.)?
A: The survival was “several deaths occurred”.

Q: What about the “DPOAE amplitudes input and output analysis, protection vs cisplatin only” value (CBA/CaJ mice [3]) of the same compound?
A: The value was “no significant protection”.

Q: What about the “DPOAE thresholds and amplitudes, protection vs cisplatin only” value (CBA/CaJ mice [3]) of the same compound?
A: The value was “no significant protection”.

Q: And the cisplatin-induced nephrotoxicity (mice)?
A: The cisplatin-induced nephrotoxicity was “protected against cisplatin-induced nephrotoxicity”.

Q: What about the “maximum tolerated dose (MTD)” value [4] of the same compound?
A: Its value is 80 mg.

Q: What about the “interference with cisplatin's tumor killing in nine cancer cell lines” value [5] of the same compound?
A: Its value is “does not interfere”.

Q: What about the “estimated MTD” value ([6]; cancer patients, four times daily (QID), conjectured from NTDs) of the same compound?
A: The value was 20 to 90 mg.

Q: And the “human equivalent (tolerated) mouse dose” value ([6]; extrapolated from tolerated Cmax)?
A: The value was no more than 9.4 mg/kg.

Q: And the Cmax ([6]; human, plasma, oral)?
A: The Cmax was less than 300 ng/mL.

Q: What about the “interference with cisplatin tumor cell loss, JKT1” value (JKT1 cells) of the same compound?
A: Its value is “no substantial interferences”.

Q: What about the IC50 (NCCIT cells; Homo sapiens, NCCIT, 40 h) of the same compound?
A: Its IC50 is 1380 nM.

Q: And the “cell death of combination vs either drug alone” value (NCCIT cells; cisplatin 5 μM + AZD5438 3 μM, 40 h)?
A: The value was “significantly higher cell death”.

Q: What about the “dose-dependent linear Cmax values” ([7]; oral, animal and human studies) of the same compound?
A: The value was 5 to 1,000 ng/mL.

Q: And the Tmax ([7]; plasma, single oral dose)?
A: The Tmax was 30 to 180 min.

Q: What about the “protection against CIHL” value (FVB mice; oral 75 mg/kg once daily for three days) of the same compound?
A: The value was “significantly protected against CIHL at 32 kHz”.

Q: And the “cisplatin-induced hearing loss (ABR thresholds at 32 kHz)” value (FVB mice; transtympanic 50 µM, one hour before and 24 h after cisplatin)?
A: Its value is “significantly attenuated cisplatin-induced hearing loss”.

Q: And the “interference with cisplatin tumor cell loss, SEM-1” value (SEM-1 cells)?
A: Its value is “no substantial interferences”.

Q: And the “ABR wave 1 amplitudes, protection vs cisplatin only” value (CBA/CaJ mice [8]; any combination group)?
A: The value was “no significant protection”.

Q: What about the “ABR wave 1 latency, improvement vs cisplatin only” value (CBA/CaJ mice [8]; combination groups, all levels at 8 and 16 kHz) of the same compound?
A: Its value is “did not reveal significant improvements”.

Q: And the “time after administration within which phosphorylated Rb was modulated” value (phosphorylated Rb)?
A: Its value is 1 to 3 h.

Q: What about the IC50 (cyclin B1/CDK1) of the same compound?
A: The IC50 was 16 nM.

Q: And the Cmax [9]?
A: The Cmax was 1470 ± 916 ng/mL.

Q: What about the concentration at 2 h [9] of the same compound?
A: The concentration at 2 h was 621 ± 305 ng/mL.

Q: What about the concentration at 3 h [9] of the same compound?
A: The concentration at 3 h was 510 ± 135 ng/mL.

Q: And the “reduction of cisplatin-induced outer hair cell loss” value (CBA/CaJ mice [10]; AZD5438 co-treated groups, 32 kHz region)?
A: Its value is “did not significantly reduce cisplatin-induced outer hair cell loss”.

Q: What about the “inner hair cell loss” value (CBA/CaJ mice [10]; all groups) of the same compound?
A: Its value is “none of the groups caused any inner hair cell loss”.

Q: And the IC50 (cyclin D1/CDK4)?
A: The IC50 was 450 nM.

Q: What about the well tolerated dose ([11]; cancer patient cohort, QID one day weekly) of the same compound?
A: The well tolerated dose was no more than 90 mg.

Q: What about the “non-tolerated dose (NTD)” value ([11]; cancer patients, four times (QID) for one day per week) of the same compound?
A: The value was greater than 90 mg.

Q: What about the “non-tolerated dose (NTD)” value ([11]; cancer patients, four times daily for at least 14 and 28 consecutive days) of the same compound?
A: Its value is 40 mg.

Q: And the adverse events ([11]; continuous dosing, 40 mg QID, cancer patients)?
A: The adverse events was “gastrointestinal in origin, including profound anorexia and fatigue in some patients, accompanied by nausea and vomiting”.

Q: What about the EC50 (cochlear explants) of the same compound?
A: The EC50 was 5 nM.

Q: What about the “adverse effects based on body weight or behavior” value (CBA/CaJ mice [12]; co-treated animals (Fig. 2, Fig. 3)) of the same compound?
A: Its value is “no significant adverse effects”.

Q: What about the “mortality during the entire experiments” value (CBA/CaJ mice [12]; multi-cycle cisplatin + AZD5438 b.i.d.) of the same compound?
A: Its value is “Only a few mice mostly in the cisplatin + 37.5 mg/kg AZD5438 group died”.

Q: And the IC50 (cyclin A/CDK2)?
A: Its IC50 is 45 nM.

Q: And the IC50 (cyclin E/CDK2)?
A: Its IC50 is 6 nM.

Q: With CC(C)c1c(C(=O)Nc2ccccc2)c(-c2ccccc2)c(-c2ccc(F)cc2)n1CC[C@@H](O)C[C@@H](O)CC(=O)O [atorvastatin] as the compound, how does the auditory protection (CBA/CaJ model) read?
A: The auditory protection was 5–8 dB.

Q: Which tumor volume ([2]; cisplatin only, 3 mg/kg, two days per week) does the source give for N.N.[Cl][Pt][Cl] [cisplatin, cis-diamminedichloroplatinum (II)] here?
A: Its tumor volume is “completely obliterated the tumor volumes”.

Q: What about the IC50 (NCCIT cells; single agent, confluency over 40 h) of the same compound?
A: The IC50 was 9000 nM.

Q: And the auditory threshold elevations (FVB mice; single IP cisplatin 30 mg/kg, 8, 16 and 32 kHz)?
A: The auditory threshold elevations was 5–20 dB.
